PubChem BioAssay
Inconclusive results are not listed. Calls of active or inactive are those of the source.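 Rule for the calls, unless noted: active = cell viability at or below a set limit in both duplicate runs, the limit being the all-compound median minus 4 SD (cut at about 23% in these data, passing the limit was not always enough); inconclusive = no clear call, values can overlap the other calls; inactive = the rest.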

How the values were obtained:
[1] = S. cerevisiae growth inhibition in permissive medium (OD615), pilot counter-assay for S. cerevisiae lifespan shortening project, permissive growth control (AID 705;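 active = growth inhibition above 25% in both replicates, a cutoff set 3 SD above the mean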); conditions: OD615, 24 h, at 10 µM, hits give high values
How it was run: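 Material: engineered DeaD yeast; compound dosing: one dose 10 µM, DMSO 0.25% final; measure: yeast growth inhibition indicated by reduced 24 h OD615; detection: OD615 turbidity read; incubation: cells pre-grown 4 h, then 24 h compound exposure, 30 °C humidified; medium: permissive synthetic complete medium with raffinose and galactose carbon sources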

[2] = S. cerevisiae growth inhibition in restrictive medium, OD615, pilot screen, restrictive growth control, yeast lifespan reduction project (AID 706;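 active = growth inhibition above a set limit, 3 SD over mean compound inhibition, in both replicates, cut at about 43% in these data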;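 note: modified DeaD lifespan yeast strain shifted to restrictive glucose medium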); conditions: OD615, 48 h, at 10 µM, hits give high values
How it was run: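 material = engineered S. cerevisiae DeaD strain | medium = glucose-based CSMM-D restrictive medium | times = 4 h pre-incubation, 48 h exposure at 30 °C | technique = OD615 absorbance reading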

[3] = doxorubicin toxicity protection in MRP-1 cells – H69AR cells, CellTiter-Glo, duplicate, MRP-1 activator project, pilot screen (AID 807;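 active = viability increase at or above a cutoff of the median across tested compounds plus 3 SD, cut at about 8.5% in these data, passing the limit was not always enough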;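 note: compound pretreatment 18-22 h then 72 h combined with doxorubicin; 0% = doxorubicin alone and 100% = vehicle without doxorubicin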); conditions: H69AR viability with doxorubicin, CellTiter-Glo luminescence; at 10 µM; hits give high values
[4] = viability of HCT116 without oncogenic beta-catenin – human colon tumor cells, pilot screen (AID 823); conditions: HCT116 beta-catenin knockout viability, CellTiter-Glo, 60 h; at 10 µM; hits give low values;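 note: 0% = wells killed by 20 µM Hyamine and 100% = untreated DMSO cell wells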
[5] = viability of PTEN-null HCT116 cells – cell-based, HCT116 clonal line, CellTiter-Glo, pilot screen (AID 824;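 active = viability at or below 27.92% in each of two runs, the all-compound median minus 4 SD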;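 note: 0% = 20 µM Hyamine control and 100% = vehicle cell control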); conditions: HCT116 PTEN-deleted viability, 60 h, at 10 µM, hits give low values
[6] = RAM pathway blockade in budding yeast – dse1pr::URA3 reporter, 5-FOA selection, pilot screen (AID 869;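 active = inhibition over a set limit, the all-compound mean plus 3 SD, in both replicate runs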;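 note: 0% = DMSO wells with no growth and 100% = 10 µM 1-NA-PP1 with full growth; RAM network block rescues cells from 5-FOA so hits raise OD615 growth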); conditions: S. cerevisiae dse1pr::URA3 5-FOA growth, OD615, 2 d; at 10 µM; hits give high values; strain carries analog-sensitive mutant Cbk1 kinase
[7] = RAM signaling pathway blockade in yeast – S. cerevisiae, Pdr1DBD-CYC8 efflux-inhibited sensitized strain, primary screen (AID 1298;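 active = RAM network inhibition above 8.4% in each of two replicates, 3 SD over the compound average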;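 note: 0% = DMSO untreated cells without growth and 100% = 10 µM 1-NA-PP1 full growth; higher means more yeast growth rescued from 5-FOA killing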); conditions: S. cerevisiae cbk1-as DSE1-URA3 strain, 5-FOA growth OD615, 2 d; at 50 µM; hits give high values

CCOC(=O)c1cccc(NC(=O)C2CCC(CNc3c(N4CCOCC4)c(=O)c3=O)CC2)c1 (stereo not given)
inactive: growth inhibition [1] -7.33% | growth inhibition [2] -13.8% | viability increase [3] -2.63% | viability [4] 83.7% | viability [5] 82.4% | inhibition [6] 0.325% | RAM network inhibition [7] 1.31%

CC(C)(C)c1ccc(S(=O)(=O)N2CCCCC2C(=O)NCc2ccccn2)cc1 (stereo not given)
inactive: growth inhibition [1] -24.9% | growth inhibition [2] -29% | viability increase [3] -2.34% | viability [4] 93% | viability [5] 84.6% | inhibition [6] 0.13% | RAM network inhibition [7] 5.71%

O=C(Cc1n[nH]c(=O)c2ccccc12)NCc1ccccn1
inactive: growth inhibition [1] -3.9% | growth inhibition [2] -19.5% | viability increase [3] -0.08% | viability [4] 103% | viability [5] 99% | inhibition [6] 1.48% | RAM network inhibition [7] 2.08%

O=C(CSc1nc2ccccc2c(=O)[nH]1)N1CCCCC1
inactive: growth inhibition [1] -16.2% | growth inhibition [2] -5.08% | viability increase [3] -2.69% | viability [4] 98.7% | viability [5] 84.7% | inhibition [6] 0.395% | RAM network inhibition [7] -0.51%

Nc1nc2c(c3c1c(=O)oc1ccccc13)CCCCC2
inactive: growth inhibition [1] -4.79% | growth inhibition [2] 5.31% | viability increase [3] -2.59% | viability [4] 94.9% | viability [5] 96.2% | inhibition [6] 2.28% | RAM network inhibition [7] 2.05%

O=C1C(C=NCc2cccnc2)=C(O)c2ccccc21
inactive: growth inhibition [1] -6.25% | growth inhibition [2] -0.095% | viability increase [3] -2.11% | viability [4] 94.1% | viability [5] 93.4% | inhibition [6] 1.67% | RAM network inhibition [7] 2.36%

CC1CCCC(C)N1CCCNC(=O)Cn1cc2c(n1)CCCC2 (stereo not given)
inactive: growth inhibition [1] 9.32% | growth inhibition [2] 6.46% | viability increase [3] -1.41% | viability [4] 95.7% | viability [5] 92.5% | inhibition [6] -0.06% | RAM network inhibition [7] 6.61%

CCCCCn1c(=N)n(CC(O)COc2ccccc2OC)c2ccccc21 (stereo not given)
active: viability [4] 15.6% | viability [5] 21.9%
inactive: growth inhibition [1] -4.93% | growth inhibition [2] 4.88% | viability increase [3] -7.9% | inhibition [6] -0.235% | RAM network inhibition [7] 0.4%

Cc1[nH]nc2c1/C(=N\O)CC(C)(C)C2
inactive: growth inhibition [1] 12.7% | growth inhibition [2] -8.1% | viability increase [3] -2% | viability [4] 94.2% | viability [5] 98.1% | inhibition [6] 1.48% | RAM network inhibition [7] -1.33%

COc1ccccc1NC(=O)Cn1c(=O)n2nc(C)nc2c2ccccc21
inactive: growth inhibition [1] -11% | growth inhibition [2] -16.9% | viability increase [3] -4.08% | viability [4] 102% | viability [5] 90.3% | inhibition [6] 1.47% | RAM network inhibition [7] 2.31%

CC(C)n1c(C(O)c2ccc3c(c2)OCO3)nc2ccccc21 (stereo not given)
inactive: growth inhibition [1] -1.25% | growth inhibition [2] 0.5% | viability increase [3] 0.4% | viability [4] 94.8% | viability [5] 90.9% | inhibition [6] 0.905% | RAM network inhibition [7] 2.89%

CCCN(CCC)C(=O)c1ccc2c(c1)N(Cc1ccccc1)C(=O)CS2=O (stereo not given)
inactive: growth inhibition [1] 2.79% | growth inhibition [2] -7.64% | viability increase [3] -2.62% | viability [4] 88.1% | viability [5] 83.4% | inhibition [6] 0.885% | RAM network inhibition [7] 1.55%

Cc1ccc(N(CC(=O)NCc2cccnc2)S(C)(=O)=O)cc1C
inactive: growth inhibition [1] -8.32% | growth inhibition [2] -10.2% | viability increase [3] -2.97% | viability [4] 97.3% | viability [5] 98.8% | inhibition [6] 0.71% | RAM network inhibition [7] 2.28%

COc1ccc(C)cc1Nc1cc(C)nc2ncnn12
inactive: growth inhibition [1] -7.14% | growth inhibition [2] 0.405% | viability increase [3] -4.44% | viability [4] 95.1% | viability [5] 88.9% | inhibition [6] 1.28% | RAM network inhibition [7] -1.57%

C=CCSc1nnc(CSc2nc3sc4c(c3c(=O)[nH]2)CCCC4)n1-c1ccccc1
inactive: growth inhibition [1] 9.19% | growth inhibition [2] 37.7% | viability increase [3] 0.54% | viability [4] 93.2% | viability [5] 91.2% | inhibition [6] 1.42% | RAM network inhibition [7] 11%

Cc1cnn(-c2ccc3nnc(-c4ccc(Br)cc4)n3n2)c1
inactive: growth inhibition [1] -5.48% | growth inhibition [2] -11.2% | viability increase [3] -4.96% | viability [4] 85.9% | viability [5] 84.1% | inhibition [6] 1.4% | RAM network inhibition [7] 3.52%

O=C(Cn1c(=O)oc2cc(S(=O)(=O)N3CCCC3)ccc21)N1CCN(c2ccccn2)CC1
inactive: growth inhibition [1] 4.62% | growth inhibition [2] 6.56% | viability increase [3] 0.96% | viability [4] 90% | viability [5] 92.5% | inhibition [6] 2.1% | RAM network inhibition [7] 6.22%

CCCn1c(CN2CCN(C(=O)OCC)CC2)nc2c1c(=O)n(C)c(=O)n2C
inactive: growth inhibition [1] -3.08% | growth inhibition [2] 1.72% | viability increase [3] -2.59% | viability [4] 92.3% | viability [5] 86.5% | inhibition [6] 0.325% | RAM network inhibition [7] 2.5%

COc1ccc(N2CCN(C(=O)C(Cc3ccccc3)n3cccc3)CC2)cc1 (stereo not given)
inactive: growth inhibition [1] -14.4% | growth inhibition [2] -6.94% | viability increase [3] -2.94% | viability [4] 84.9% | viability [5] 82.6% | inhibition [6] 1.7% | RAM network inhibition [7] 6.88%

Cc1nnc(NC(=O)CSc2nnc(CNC(=O)c3ccccc3)n2-c2ccccc2)s1
inactive: growth inhibition [1] -5% | growth inhibition [2] -0.57% | viability increase [3] 0% | viability [4] 96.1% | viability [5] 96.5% | inhibition [6] 3% | RAM network inhibition [7] 3.59%

COc1ccccc1N1CCN(C(=O)COc2ccc(C)cc2Br)CC1
inactive: growth inhibition [1] -7.34% | growth inhibition [2] -9.51% | viability increase [3] -1.4% | viability [4] 83.5% | viability [5] 72.4% | inhibition [6] -0.16% | RAM network inhibition [7] 2.61%

CCn1cc(C(=O)NC2CCCCCC2)c(=O)c2cc(S(=O)(=O)N3CCCCC3)ccc21
inactive: growth inhibition [1] -3.87% | growth inhibition [2] -20.1% | viability increase [3] -8.11% | viability [4] 72.2% | viability [5] 69.8% | inhibition [6] 0.625% | RAM network inhibition [7] 2.45%

Cc1ccc(C(=O)NCc2ccc3c(c2)OCO3)cc1N1CCCC1=O
inactive: growth inhibition [1] 5.69% | growth inhibition [2] 4.36% | viability increase [3] -1.36% | viability [4] 91.7% | viability [5] 98.2% | inhibition [6] 0.635% | RAM network inhibition [7] 4.17%

O=C(C(Cc1ccccc1)n1cccc1)N1CCc2ccccc21 (stereo not given)
inactive: growth inhibition [1] -16.3% | growth inhibition [2] -9.65% | viability increase [3] -3.05% | viability [4] 81.2% | viability [5] 68.2% | inhibition [6] 2.29% | RAM network inhibition [7] 3.93%

Cc1cccc(N=C(N2CCOCC2)P(=O)(N2CCOCC2)N2CCOCC2)c1
inactive: growth inhibition [1] -24.7% | growth inhibition [2] -23.4% | viability increase [3] -0.69% | viability [4] 98.1% | viability [5] 92.6% | inhibition [6] 3.29% | RAM network inhibition [7] 5.26%

CCOC(=O)C1CCN(C(=O)CN(c2ccc(OC)cc2)S(=O)(=O)c2c(C)nn(C)c2C)CC1
inactive: growth inhibition [1] -3.58% | growth inhibition [2] -3.18% | viability increase [3] -0.02% | viability [4] 98.7% | viability [5] 104% | inhibition [6] 1.46% | RAM network inhibition [7] 2.69%

COc1ccccc1NC(=O)CSc1nc2sc(C)c(C)c2c(=O)n1Cc1ccco1
inactive: growth inhibition [1] 9.68% | growth inhibition [2] 9.95% | viability increase [3] -3.07% | viability [4] 91% | viability [5] 92% | inhibition [6] 2.17% | RAM network inhibition [7] 3.57%

CCCS(=O)(=O)c1nc(S(=O)(=O)c2ccc(C)cc2)c(NCCN2CCOCC2)s1
inactive: growth inhibition [1] -8.93% | growth inhibition [2] -6.58% | viability increase [3] -0.11% | viability [4] 93.7% | viability [5] 86.7% | inhibition [6] 1.04% | RAM network inhibition [7] 6.38%

Cc1nnc(-c2ccccc2)c[n+]1[O-]
inactive: growth inhibition [1] -6.06% | growth inhibition [2] -14.7% | viability increase [3] -2.16% | viability [4] 101% | viability [5] 95.2% | inhibition [6] 0.98% | RAM network inhibition [7] 0.63%

COc1ccc(CC(=O)Nc2c3c(nn2C(C)(C)C)CS(=O)C3)cc1 (stereo not given)
inactive: growth inhibition [1] -13.6% | growth inhibition [2] -4.57% | viability increase [3] -0.14% | viability [4] 109% | viability [5] 101% | inhibition [6] 1.24% | RAM network inhibition [7] 0.63%

CCOc1ccccc1NC(=O)Cn1cnc2c(nnn2-c2cccc(OC)c2)c1=O
inactive: growth inhibition [1] -2.45% | growth inhibition [2] -1.71% | viability increase [3] -1.23% | viability [4] 87.2% | viability [5] 73.3% | inhibition [6] 3.82% | RAM network inhibition [7] 4.89%

O=C(O)c1cc(-c2ccc(Cl)cc2)n[nH]1
inactive: growth inhibition [1] -6.99% | growth inhibition [2] 0.335% | viability increase [3] -0.39% | viability [4] 100% | viability [5] 96% | inhibition [6] 0.27% | RAM network inhibition [7] 0.61%

CCc1nccn1S(=O)(=O)c1ccc2ccccc2c1
inactive: growth inhibition [1] 0.77% | growth inhibition [2] -2.31% | viability increase [3] -1.22% | viability [4] 102% | viability [5] 103% | inhibition [6] 0.7% | RAM network inhibition [7] 3.49%

CC1(C)CC(=O)C(C=NCc2cccnc2)=C(O)C1
inactive: growth inhibition [1] -10.7% | growth inhibition [2] -17.6% | viability increase [3] 0.64% | viability [4] 92.8% | viability [5] 98.8% | inhibition [6] 0.7% | RAM network inhibition [7] 4.76%

CCCN(CCC(=O)Nc1ccccc1F)CC1CC1
inactive: growth inhibition [1] -12.8% | growth inhibition [2] -18.1% | viability increase [3] -1.44% | viability [4] 99.1% | viability [5] 95.3% | inhibition [6] 0.64% | RAM network inhibition [7] -0.31%
